Screening results deposited in PubChem by several laboratories.
SKN-1 block – C. elegans SKN-1 inhibition; C. elegans VP596 Pgst-4::GFP/RFP ratio, acrylamide-induced, 24 h; inhibition, % at 21.8 µM; actives 0.49% (n = 360,000); AID 624304;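 active means interference check ratio from 0.5 to 1.5 plus GFP to RFP signal ratio inhibition reaching or exceeding a fixed threshold, cut at about 30% in these data, passing the limit was not always enough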
MT1-MMP act inh – inhibitors of human MT1-MMP activation. HT1080 RFP-PRO-GFP cells, GFP/RFP ratio fluorescence, overnight; percent of plate control window, DMSO zero. GFP/RFP ratio change, % at 20 µM. actives 0.061% (n = 360,000);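 active means GFP/RFP ratio change of at least 30% with cell ATP level not reduced by more than half and red fluorescence within 50% of control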
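Assay system: HT1080 RFP-PRO-GFP cells | Dosing: 20 µM single dose, 1% DMSO | Incubation: Cells overnight before dosing, compound overnight, 37 °C, 5% CO2 | Evaluation: GFP/RFP fluorescence ratio | Control set: DMSO-only wells and HT1080 RFP-L50D-GFP cell wells as references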
TbMetRS inhib – Trypanosoma brucei MetRS inhibition; AID 624268; purified T. brucei MetRS, ATP depletion, Kinase-Glo luminescence; inhibition, % at 11.9 µM; actives 0.4% (n = 360,000);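 active means inhibition above a per-plate cutoff of the control wells' mean inhibition plus 3 SD, cut at about 5.5% in these data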;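 further: 0% = DMSO wells median and 100% = median of wells with control inhibitor compound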
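Test system: purified T. brucei MetRS enzyme. Also added: ATP, methionine and E. coli bulk tRNA substrates. Compound: 11.9 µM single point. Schedule: 15 min enzyme-compound preincubation, 2 h reaction, 10 min detection, 25 °C. Signal: luciferase luminescence of residual ATP, Kinase-Glo. Evaluation: percent inhibition versus plate control medians. Controls: DMSO wells, low control.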
iPSC survival up – hiPSC single-cell survival enhancement | survival enhancement, % at 20 µM | actives 0.044% (n = 360,000) | ATPlite luminescence; 100% = ROCK inhibitor wells, 0% = DMSO | AID 602274; in the data active means survival enhancement above about 18%;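 further: cells exposed to compounds for 16 hours before the ATP read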
PREPL inh – human PREPL enzyme inhibition | Q4J6C6 | inhibition, % at 5.96 µM | recombinant PREPL, fluorescence polarization activity-based probe | actives 0.68% (n = 320,000); in the data active means inhibition above about 43%;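 further: 0% = enzyme with DMSO and 100% = wells lacking enzyme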
eLon inh – inhibits E. coli Lon protease | P0A9M0 | purified E. coli Lon protease, fluorescence polarization | inhibition, % at 7.94 µM | actives 0.42% (n = 360,000); in the data active means inhibition above about 13%, passing the limit was not always enough;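 further: 0% = enzyme with probe and DMSO and 100% = no enzyme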
Target sequence (P0A9M0 whole entry, looked up): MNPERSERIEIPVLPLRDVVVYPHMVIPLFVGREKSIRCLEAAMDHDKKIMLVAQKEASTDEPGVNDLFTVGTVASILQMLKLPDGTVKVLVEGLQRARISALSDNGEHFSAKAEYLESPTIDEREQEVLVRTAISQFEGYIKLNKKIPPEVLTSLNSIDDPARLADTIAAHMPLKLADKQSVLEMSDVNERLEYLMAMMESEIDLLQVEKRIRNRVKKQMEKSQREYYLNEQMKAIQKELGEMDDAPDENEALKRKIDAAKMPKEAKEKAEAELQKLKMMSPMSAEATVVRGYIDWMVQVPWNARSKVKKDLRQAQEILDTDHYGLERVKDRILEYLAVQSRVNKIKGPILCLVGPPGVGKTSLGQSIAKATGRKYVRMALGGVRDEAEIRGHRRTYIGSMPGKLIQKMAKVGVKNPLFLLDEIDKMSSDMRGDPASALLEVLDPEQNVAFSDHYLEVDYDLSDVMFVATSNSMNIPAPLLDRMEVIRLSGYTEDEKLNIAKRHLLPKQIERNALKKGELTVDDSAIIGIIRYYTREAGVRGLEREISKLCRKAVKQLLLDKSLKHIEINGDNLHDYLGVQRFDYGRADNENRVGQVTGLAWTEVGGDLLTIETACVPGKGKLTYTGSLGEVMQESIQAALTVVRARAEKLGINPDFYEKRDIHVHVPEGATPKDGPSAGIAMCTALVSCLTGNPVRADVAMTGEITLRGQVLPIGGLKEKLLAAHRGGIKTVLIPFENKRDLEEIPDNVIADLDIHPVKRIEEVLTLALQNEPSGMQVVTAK
* marks the source's active call; other numbers are inactive results; nt = no result shown. Hits are enriched below; roughly 1.8% of the tested compounds scored in any of these assays.

SMILES | SKN-1 block | MT1-MMP act inh | TbMetRS inhib | iPSC survival up | PREPL inh | eLon inh
CCCC(=O)Nc1ccc(S(=O)(=O)N2CCc3ccccc32)cc1 | 10 | 3 | -1 | 1 | nt | -6
Cn1c(C(F)(F)F)nc2c(=O)oc3ccccc3c21 | 3 | 3 | 0 | 0 | -11 | 0
S=C(Nc1ccccc1)Nc1nc2ccccc2n1CCOc1ccc(Cl)cc1 | 59* | 9 | 5 | 0 | -28 | 5
NC(=O)c1ccc(NC(=O)c2ccc(COc3ccc(F)cc3)o2)cc1 | 9 | 4 | 0 | 0 | 1 | -2
Nc1ccc(N)c(C(=O)O)c1 | 17 | -17 | 1 | -1 | 14 | 43*
Fc1ccccc1-c1nc(-c2ccc(Br)o2)no1 | 72* | -2 | -1 | 0 | 13 | -2
C(=C\c1ccc2ccccc2n1)/c1ccccc1 | 84* | 4 | 0 | -1 | -11 | -10
c1ccc(-c2ccc(OCCCNC3CCCC3)cc2)cc1 | 55* | -3 | -1 | -1 | 28 | 0
Cc1ccccc1N=C(c1ccccc1)C1C(=O)c2ccccc2C1=O | 7 | -6 | -1 | 0 | nt | -9
CC(=O)N1c2ccc(S(=O)(=O)NCC3CCC(C(=O)Nc4cccc(C)n4)CC3)cc2CC1C (centres undefined) | 7 | 1 | 0 | 1 | 2 | -6
CSc1cccc(NC(=O)C2C3C=CC4(O3)C2C(=O)N(CCN2CCOCC2)C4C(=O)NC2CCCCC2)c1 (centres undefined) | 37* | 1 | 0 | 1 | 5 | 3
COCCNC(=S)NNc1cccc(C(=O)O)c1 | 10 | 2 | 0 | 0 | 1 | -6
COC(=O)c1cc(OC)c(OC)cc1NC(=S)N1CCN(c2ccccc2)CC1 | -1 | 9 | 0 | 0 | 47* | -11
Cn1c(Oc2cccnc2CN2CCCC2)nc2cc(-c3cccc(C(F)(F)F)c3)sc2c1=O | 14 | 0 | 0 | -2 | nt | 8
O=C(NCCCN1CCOCC1)c1ccccc1N1C(=O)[C@@H]2Cc3c([nH]c4ccccc34)C(c3ccccc3)N2C1=O (some centres undefined) | -9 | 0 | 2 | -1 | nt | -15
O=C1Cc2ccccc2C(=O)N1 | 4 | 7 | 22* | -3 | nt | -1
FC(F)(F)c1nc2ccccc2nc1N/N=C\c1ccccc1 | 37* | 7 | 0 | -2 | -4 | -13
CCOc1ccc(-c2nnc(-c3cccs3)o2)cc1 | 70* | 0 | 0 | -4 | -6 | 8
O=[N+]([O-])c1ccc(CSc2nc3ccccc3o2)cc1 | 69* | 4 | -1 | 1 | 13 | 1
N/C(=N\OC(=O)COc1ccc(Cl)cc1Cl)c1ccncc1 | 48* | 3 | 4 | -2 | nt | 0
COc1cc(C=C2C(=O)C=CC2=O)ccc1O | 6 | 9 | 0 | 5 | nt | -139
CCOC(=O)CN1CC23C=CC(O2)C(C(=O)NCc2cccs2)C3C1=O (centres undefined) | 37* | 5 | 0 | 0 | 2 | -2
Nc1ccc(C(=O)OCc2csc(-c3ccccc3)n2)cc1[N+](=O)[O-] | -4 | 7 | 2 | 6 | -11 | -7
COc1cc(/C=N/NC(=O)COc2c(C)cc([N+](=O)[O-])cc2C)ccc1OC(=O)c1ccccc1 | 7 | -4 | -1 | -2 | 71* | -2
N#C/C(=C(/O)CCl)c1nc2ccccc2[nH]1 | 9 | -5 | 0 | 0 | 50* | -12
SMILES | SKN-1 block | MT1-MMP act inh | TbMetRS inhib | iPSC survival up | PREPL inh | eLon inh
O=C1c2ccccc2OC2(C=Cc3ccccc3O2)N1Cc1ccccc1 (centres undefined) | 40* | -6 | -1 | 0 | -12 | 9
COc1ccc(CNC(=O)COC(=O)CCCOc2ccc(Cl)cc2Cl)cc1 | 1 | 1 | 0 | 4 | -21 | -5
CC1=C(C#N)c2nc(N)c(C#N)c(C)c2/C1=C\c1ccc(-c2ccccc2C(=O)O)o1 | 43* | 49 | 1 | -3 | nt | -6
Fc1ccccc1/C=C/c1ccc2ccccc2n1 | 88* | 0 | 0 | -4 | -7 | 0
COc1ccc2oc(C(F)(F)C(F)F)cc(=O)c2c1 | 36* | 4 | -2 | 5 | -4 | 0
COC(=O)COc1ccc(NC(=O)Cn2nc(-c3ccccc3)c3ccccc3c2=O)cc1 | -2 | 2 | 0 | 3 | -2 | -5
COc1ccc2c(c1OC)C(=O)OC2 | -6 | 3 | -1 | 0 | 12 | 0
C=CCSc1ncc(-c2ccccc2)cn1 | 73* | 6 | 0 | 3 | -1 | 9
COc1ccc(C(=O)Nc2n[nH]c(-c3ccncc3)n2)cc1 | -12 | -4 | -1 | -2 | -2 | -1
Cc1ccc(C)c(N2CCN(C(=O)c3ccc(Cn4c(=S)[nH]c5ccc(N6CCOCC6)cc5c4=O)cc3)CC2)c1 | 18 | -9 | 0 | -1 | 21 | 4
N=C(N)n1ncc2c1CCCC2=O | -9 | 8 | 0 | -2 | nt | 2
CN(C)c1ccc(NC(=O)COC(=O)c2cc(=O)c3ccccc3o2)cc1 | 9 | 5 | 0 | 0 | -3 | -3
CCn1cnnc1SCC(=O)c1c(N)n(C2CC2)c(=O)[nH]c1=O | -2 | 2 | 0 | 0 | -5 | 1
C/C(=N\Nc1ccc([N+](=O)[O-])cc1)c1cc2ccccc2o1 | 27 | -128 | 0 | 0 | 32 | -220
O=C(CNC(=O)c1ccccc1)NCC(=O)OCc1ccccc1Cl | 0 | 2 | 0 | -1 | -3 | -1
COC(=O)c1ccc(=O)n(Cc2ccco2)c1 | 38* | 2 | 0 | 9 | 9 | 1
CCCn1c(SCC(=O)Nc2ccccc2OC)nnc1-c1ccco1 | 5 | -6 | 0 | 0 | -12 | -3
NC(=S)N/N=C/c1ccc2ccccc2c1 | 8 | 6 | 0 | -1 | -12 | 2
CCOc1ccc(OCC)c(NC(=O)Nc2ccc3c(c2)N(C)C(=O)CS3)c1 | 29 | 3 | 0 | 0 | 19 | -4
CCn1c(CCC(=O)Nc2nc3c(s2)CCCC3)nc2cc(S(=O)(=O)N(C)C)ccc21 | 54* | -2 | 1 | -2 | -7 | -4
CN(C)/C=N/c1nc(-c2ccc3c(c2)OCO3)cs1 | 8 | 2 | 0 | -1 | -1 | 0
CC(=NNC(=S)Nc1cccc(Cl)c1)c1ccccn1 | 39* | 15 | 0 | -2 | nt | -13
N#CC1=C(N)N(c2ccc(F)cc2)C2=C(C1c1ccc(O)cc1)S(=O)(=O)CC2 (centres undefined) | 35* | 16 | 1 | 0 | nt | -36
CCOc1ccc(NC(=O)CC2C(=O)N(c3ccc(OC)cc3)C(=O)N2CCc2cccs2)cc1 (centres undefined) | 20 | 0 | 0 | -1 | 24 | 2
